A short description of assay [1]: Inhibition of N-terminal GST/His6-tagged human recombinant TEAD1 (209 to 424 residues)/YBD (unknown origin) incubated for 5 hrs by TR-FRET assay. An outline of the steps: (§1)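 His-tagged TEAD YAP-binding domain protein (100 nM), expressed in Rosetta(DE3) pLysS and purified by cobalt resin then gel filtration. Protein preincubated with inhibitor for 5 h in 50 mM HEPES pH 7.5, 200 mM NaCl, 0.1% Pluronic F-68. Then 800 nM tracer WZJ-10 and anti-6His Tb cryptate (50 ng/mL final) added; TR-FRET read at 490/520 nm. Mean ± SEM of two experiments, each in biological triplicate.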

Assay [2] in a line: Inhibition of N-terminal His6-tagged human recombinant TEAD3 (216 to 434 residues)/ recombinant YBD (unknown origin) incubated for 5 hrs by TR-FRET assay. In short, it runs like this: as §1
For orientation: In TR-FRET formats the signal depends on donor and acceptor labels being close together.

The nature of assay [3]: Inhibition of N-terminal His6-tagged human recombinant TEAD4 (209 to 427 residues)/ recombinant YBD (unknown origin) incubated for 5 hrs by TR-FRET assay. An outline of the steps: as §1
A short description of assay [4]: Inhibition of N-terminal His6-tagged human recombinant TEAD2 (217 to 447 residues)/ recombinant YBD (unknown origin) incubated for 5 hrs by TR-FRET assay. In short, it runs like this:
as §1

A short description of assay [5]: Inhibition of TEAD transcriptional activity in human NCI-H226 cells assessed as luciferase activity measured for 3 days by reporter gene assay. It counts as cell-based. The note with it: NCI-H226, 72 h. In short, it runs like this:
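NCI-H226 cells transduced with a pan-TEAD response element luciferase reporter lentivirus (8 μg/mL polybrene) and puromycin-selected. Seeded at 1000 cells per well in 384-well plates and treated with inhibitor for 3 days. Luciferase read with One-Glo and normalized to CellTiter-Glo viability.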
Background: A reporter such as luciferase makes a cellular process visible.

Assay [6] is described as follows: Antiproliferative activity against human 94T778 cells assessed as reduction in cell viability measured for 5 days by celliter-glo assay. It counts as functional, cell-based. The following applies: 94T778, 120 h. An outline of the steps: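 94T778 well-differentiated liposarcoma cells grown in RPMI1640 with 10% FBS and 1% penicillin/streptomycin. Treated with inhibitor for 5 days and viability read as CellTiter-Glo luminescence. Mean ± SD of n = 3 biological independent samples.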

Assay [7] deals with NCI-H226. Put plainly: Antiproliferative activity against human NCI-H226 cells assessed as reduction in cell viability measured for 5 days by celliter-glo assay. It counts as functional, cell-based. The following applies: NCI-H226, 120 h. In short, it runs like this:
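NCI-H226 mesothelioma cells grown in RPMI1640 with 10% FBS and 1% penicillin/streptomycin, seeded at 100 cells per well in 384-well plates. Inhibitor added by digital dispenser, 5-day incubation. CellTiter-Glo luminescence read after 20 min, normalized to DMSO-treated samples. Mean ± SD of n = 3 biological independent samples.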

For orientation: IC50 means the point on the concentration scale where inhibition reaches its midpoint.

Regarding `C=C(C(=O)N1C[C@@H](n2cc(-c3cccnc3)nn2)[C@H](OCc2ccc(C(F)(F)F)cc2)C1)C(F)(F)F`, the 50% inhibitory concentration (IC50) in assay [1] is 0.042 µM; in assay [2], 0.019 µM; in assay [3], > 10 µM; in assay [4], 0.019 µM; in assay [5], 2.75 µM.
As to `C=CC(=O)N1C[C@@H](OCc2ccc(C(F)(F)F)cc2)[C@H](c2ccc(S(C)(=O)=O)cc2)C1` (racemic), the IC50 amounted to 0.051 µM in assay [1]; 0.051 µM in assay [2]; 0.083 µM in assay [3]; 0.305 µM in assay [4]; 0.153 µM in assay [5].
For the compound `C=CC(=O)N1C[C@@H](n2cc(-c3cccnc3)nn2)[C@H](OCc2ccc(C(F)(F)F)cn2)C1` (racemic), the IC50 in assay [1] worked out at 0.207 µM; in assay [2], 0.144 µM; in assay [3], 2.48 µM; in assay [4], 0.23 µM; in assay [5], 0.67 µM.
On the same counts, the results for `C=CC(=O)N1C[C@@H](n2cc(-c3cccnc3)nn2)[C@H](OCc2cc(Cl)cc(C(F)(F)F)c2)C1` (racemic) are 0.425 µM, 0.426 µM, > 10 µM, 0.23 µM and 0.985 µM.
In the case of `C=CC(=O)N1C[C@@H](Nc2ncccn2)[C@H](OCc2ccc(C(F)(F)F)cc2)C1` (racemic), the IC50 in assay [1] was determined as 0.029 µM; in assay [6], 0.034 µM; in assay [2], 0.03 µM; in assay [3], 0.025 µM; in assay [4], 0.009 µM; in assay [7], 0.016 µM. The IC50 in assay [5] was 0.014 µM.
Consider `CC#CC(=O)N1C[C@@H](n2cc(-c3cccnc3)nn2)[C@H](OCc2ccc(C(F)(F)F)cc2)C1`, for which the IC50 in assay [1] is 0.044 µM; in assay [2], 0.047 µM; in assay [3], > 10 µM; in assay [4] it was 0.459 µM; in assay [5] it was 0.229 µM.
On to `C=CC(=O)N1C[C@@H](Cc2ccccn2)[C@H](OCc2ccc(C(F)(F)F)cc2)C1` (racemic), for which the IC50 is 0.033 µM in assay [1]; 0.612 µM in assay [6]; 0.048 µM in assay [2]; 0.062 µM in assay [3]; 0.192 µM in assay [4]; 0.186 µM in assay [7]. For the same compound, the half-maximal inhibitory concentration (IC50) in assay [5] came to 0.058 µM.
As to `C=CC(=O)N1C[C@@H](n2cc(-c3cccnc3)nn2)[C@H](OCc2ccc(C(F)(F)F)nc2)C1` (racemic), the IC50 in assay [1] was 0.391 µM; in assay [2] it was 0.834 µM; in assay [3], > 10 µM; in assay [4], 0.911 µM; in assay [5], 2.21 µM.
As for `C=CC(=O)N1C[C@@H](n2cc(-c3cccnc3)nn2)[C@H](OCC23CC4CC(CC(C4)C2)C3)C1` (mixture of isomers), the IC50 in assay [1] was found to be 0.118 µM; in assay [2] it was 0.038 µM; in assay [3], 0.604 µM; in assay [4], 0.026 µM; in assay [5] it was 1.38 µM.
For `C=CC(=O)N1C[C@@H](Nc2ncc(F)cn2)[C@H](OCc2ccc(C(F)(F)F)cc2)C1` (racemic), the concentration for half-maximal inhibition (IC50) was 0.03 µM in assay [1]; 0.114 µM in assay [6]; 0.026 µM in assay [2]; 0.021 µM in assay [3]; 0.017 µM in assay [4]; 0.028 µM in assay [7]. Besides, in assay [5], the IC50 was determined as 0.016 µM.
`C=CC(=O)N1C[C@@H](n2ncccc2=O)[C@H](OCc2ccc(C(F)(F)F)cc2)C1` (racemic): the IC50 came out at 0.042 µM in assay [1]; 0.214 µM in assay [6]; 0.05 µM in assay [2]; 0.098 µM in assay [3]; 0.103 µM in assay [4]; 0.15 µM in assay [7]. The IC50 in assay [5] turned out to be 0.09 µM.
Consider `C=CC(=O)N1C[C@@H](n2cc(-c3ccncn3)nn2)[C@H](OCc2ccc(C(F)(F)F)cc2)C1` (racemic), for which the IC50 amounted to 0.04 µM in assay [1]; 0.051 µM in assay [2]; 0.718 µM in assay [3]; 0.103 µM in assay [4]; 0.206 µM in assay [5].
With `C=C(F)C(=O)N1C[C@@H](n2cc(-c3cccnc3)nn2)[C@H](OCc2ccc(C(F)(F)F)cc2)C1`, the half-maximal inhibitory concentration (IC50) came out at 0.029 µM in assay [1]; 0.173 µM in assay [6]; 0.031 µM in assay [2]; 0.467 µM in assay [3]; 0.197 µM in assay [4]; 0.131 µM in assay [7]. Also, the IC50 in assay [5] worked out at 0.086 µM.
For the compound `C=CC(=O)N1C[C@@H](n2cc(-c3cccnc3)nn2)[C@H](OCC2CCC(F)(F)CC2)C1` (racemic), the IC50 came out at 0.264 µM in assay [1]; 0.068 µM in assay [2]; 0.685 µM in assay [3]; 0.05 µM in assay [4]; 0.467 µM in assay [5].
As to `C=CC(=O)N1CCN(c2ncccn2)CC(OCc2ccc(C(F)(F)F)cc2)C1` (racemic), the IC50 was 0.08 µM in assay [1]; 0.429 µM in assay [2]; 0.236 µM in assay [3]; 0.578 µM in assay [4]; 0.522 µM in assay [5].
`C=CC(=O)N1C[C@@H](n2cc(-c3cccnc3)nn2)[C@H](OCc2ccc(C(F)(F)F)cc2)C1` (racemic): the IC50 in assay [1] was determined as 0.037 µM; in assay [6] it was 0.173 µM; in assay [2], 0.026 µM; in assay [3], 0.025 µM; in assay [4] it was 0.049 µM; in assay [7], 0.063 µM. The IC50 in assay [5] came to 0.106 µM.
As for `C=CC(=O)N1CC[C@@H](OCc2ccc(C(F)(F)F)cc2)[C@H](Nc2ncc(F)cn2)C1` (racemic), the IC50 in assay [1] was determined as 0.056 µM; in assay [6] it was 1.02 µM; in assay [2], 0.121 µM; in assay [3], 0.427 µM; in assay [4] it was 1.24 µM; in assay [7], 0.246 µM. Besides, the concentration for half-maximal inhibition (IC50) in assay [5] worked out at 0.171 µM.
As for `C=CC(=O)N1C[C@@H](n2ccnn2)[C@H](OCc2ccc(C(F)(F)F)cc2)C1` (racemic), the IC50 in assay [1] was 0.031 µM; in assay [2], 0.02 µM; in assay [3] it was 0.406 µM; in assay [4] it was 0.079 µM; in assay [5], 0.153 µM.
Take `C=C(F)C(=O)N1C[C@@H](Nc2ncccn2)[C@H](OCc2ccc(C(F)(F)F)cc2)C1`: the IC50 in assay [1] worked out at 0.047 µM; in assay [6], 0.04 µM; in assay [2], 0.032 µM; in assay [3] it was 0.071 µM; in assay [4], 0.275 µM; in assay [7] it was 0.024 µM. In assay [5], the IC50 was 0.017 µM.
`C=CC(=O)N1C[C@@H](n2cccn2)[C@H](OCc2ccc(C(F)(F)F)cc2)C1` (racemic): the IC50 in assay [1] is 0.056 µM; in assay [6] it was 0.258 µM; in assay [2], 0.036 µM; in assay [3], 0.111 µM; in assay [4] it was 0.178 µM; in assay [7], 0.368 µM. In addition, the IC50 in assay [5] worked out at 0.131 µM.
On to `Cc1cccc([C@H](C)NC(=O)c2ccc3c(-c4ccc(C(F)(F)F)cc4)cccc3c2)n1`, for which the IC50 in assay [1] is 0.031 µM; in assay [2] it was 0.019 µM; in assay [3], 0.035 µM; in assay [4], 0.04 µM.
As to `CN(C)C/C=C/C(=O)N1C[C@@H](n2cc(-c3cccnc3)nn2)[C@H](OCc2ccc(C(F)(F)F)cc2)C1`, the half-maximal inhibitory concentration (IC50) is 1.03 µM in assay [1]; 1.64 µM in assay [2]; > 10 µM in assay [3]; > 10 µM in assay [4]; 1.71 µM in assay [5].
As for `C=CC(=O)N1C[C@@H](n2cc(-c3cccnc3)nn2)[C@H](OCc2cc(C(F)(F)F)ccc2Cl)C1` (racemic), the IC50 in assay [1] turned out to be 0.1 µM; in assay [2], 0.215 µM; in assay [3] it was 4.43 µM; in assay [4], 0.604 µM; in assay [5], 1.72 µM.

The values are drawn from ChEMBL document CHEMBL5380827, “Structure-Based Design of Y-Shaped Covalent TEAD Inhibitors” (J Med Chem, 2023).
